SR-BI DiI inh – inhibitors of SR-BI mediated HDL lipid uptake, primary screen, ldlA[mSR-BI] cells, fluorescence, single point | Scavenger receptor class B member 1 (Mus musculus), Q61009 | ldlA[mSR-BI] CHO cells, DiI-HDL uptake fluorescence, 3 h | inhibition, % at 12.5 µM | 320,000 tested, 0.96% active;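 active means mean replicate inhibition of at least 70% and a set share of replicates each scoring 70 or more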;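 further: 0% = median of neutral control wells and 100% = median of positive control wells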
dFosB activator – activators of delta FosB homodimer, primary screen, biochemical, fluorescence polarization, TAMRA-CDK5 oligo, single point; activation, % at 25 µM; purified delta FosB; percent of positive-control signal above neutral wells; AID 493131, 2011; Protein FosB (Mus musculus), P13346; 340,000 tested, 0.99% active;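 active means mean activation above about 17%, with every replicate also reaching it, limit read from the data, passing the limit was not always enough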
SR-BI DiI-HDL act – activators of SR-BI mediated DiI-HDL uptake, primary screen, ldlA[mSR-BI] CHO cells, DiI fluorescence; 3 h; 100 = double the neutral-control signal; activation, % at 12.5 µM; 320,000 tested, 0.096% active;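 active means mean replicate activation of at least 60% and every replicate at or above 60%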;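 further: 0% = median plate neutral-control signal and 100% = twice that signal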
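Test system: SR-BI-overexpressing, LDLR-lacking CHO cells; Also added: labelled HDL, 10 µg/mL; Measured by: bottom-read cell fluorescence after medium removal, ex 550/em 595 nm; Timing: 3 h uptake period with compound, 37 °C; Buffer or medium: F12, 0.5% BSA, 25 mM HEPES; Doses: single compound concentration, delivered by pin transfer.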
CDK5 p35 inh – inhibitors of human CDK5/p35 kinase, primary screen, biochemical, single concentration; Cyclin-dependent kinase 5 (Homo sapiens) + Cyclin-dependent kinase 5 activator 1 (Homo …; Recombinant CDK5/p35, ADP-Glo luminescence, 60 min; inhibition, % at 10 µM; 330,000 tested, 0.01% active; AID 488839, 2010;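 active means highest replicate inhibition of at least 50% and at least 75% of replicates reaching 50%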;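 further: plate controls were DMSO neutral control for no effect and GW8510 at 10 µM for full effect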
Target sequence (Q00535 whole entry, looked up): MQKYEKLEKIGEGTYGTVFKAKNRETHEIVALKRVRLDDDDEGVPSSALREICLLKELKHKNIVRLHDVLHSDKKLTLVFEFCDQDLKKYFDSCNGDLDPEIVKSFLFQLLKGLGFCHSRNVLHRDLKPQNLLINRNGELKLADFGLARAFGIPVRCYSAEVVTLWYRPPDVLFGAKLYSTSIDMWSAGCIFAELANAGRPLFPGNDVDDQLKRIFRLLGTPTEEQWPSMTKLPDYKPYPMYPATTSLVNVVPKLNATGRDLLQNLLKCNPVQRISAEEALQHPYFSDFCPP
Target sequence (Q15078 whole entry, looked up): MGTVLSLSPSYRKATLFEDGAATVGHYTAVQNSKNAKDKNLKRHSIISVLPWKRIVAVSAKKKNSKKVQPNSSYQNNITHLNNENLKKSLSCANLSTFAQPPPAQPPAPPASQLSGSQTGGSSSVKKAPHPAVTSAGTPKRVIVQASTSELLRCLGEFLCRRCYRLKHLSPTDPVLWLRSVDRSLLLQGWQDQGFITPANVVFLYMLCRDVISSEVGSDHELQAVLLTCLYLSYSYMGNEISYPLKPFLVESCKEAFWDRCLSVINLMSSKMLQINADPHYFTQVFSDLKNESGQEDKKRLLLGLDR
* hit, by the source's call; . = no result shown. In the library only some 2% were active in any assay of this set; here they are far more common.

SMILES	SR-BI DiI inh	dFosB activator	SR-BI DiI-HDL act	CDK5 p35 inh
COc1ccc(OC)c(Nc2nc(NCCO)c3ccccc3n2)c1	17	31*	-17	0
Cc1nn(-c2ccccc2)c(N2CCCCC2)c1/C=N/NC(=O)c1ccncc1	87*	-17	-87	0
Cc1ccccc1N1CC(C(=O)N2CCCCCC2)CC1=O (stereo not drawn)	-3	-1	3	1
CC(CC(=O)Nc1ccccc1)NCCCN1CCCC1=O (stereo not drawn)	-19	-6	19	-2
O=C(CN(C(=O)CCC(=O)Nc1nccs1)c1ccccc1F)NCCc1ccccc1	9	-1	-9	-1
COc1ccccc1/C=C/C(=O)Nc1cccc(C(C)=O)c1	76*	-22	-76	-4
COc1ccc(Nc2nnc(-c3ccc(N4CCOCC4)c([N+](=O)[O-])c3)c3ccccc23)cc1	79*	5	-79	-1
Cc1c(C)n(CCN(C)C)c2ccc(C(=O)OCCN(C)C)cc12	-3	20*	3	0
COc1cccc(NC(=O)CN2C(=O)NC(C)(c3ccc(C)cc3)C2=O)c1 (stereo not drawn)	-17	1	17	1
CN(C)c1ccc(C=c2c3ccccc3n3c2cc(-c2ccc(Cl)cc2)[n+]3C)cc1	-3	50*	3	3
COc1cc(C(=O)Oc2ccccc2/C=N/NC(=O)c2ccc(Cl)cc2)cc(OC)c1OC	117*	2	-117	-9
O=C(O)c1cccc(NC(=S)NC(=O)c2cccc(OCc3ccccc3)c2)c1	-68	0	68*	1
CCC1CCCCN1CCCNC(=O)CSc1nc2nc(C)c(Cc3ccc(C)cc3)c(C)n2n1 (stereo not drawn)	-6	-6	6	2
Cc1ccc(S(=O)(=O)NCC(=O)OCC(=O)N(C)C2CCCCC2)cc1	-19	-4	19	-1
CCN1CCN(Cc2ccc(NC(=O)c3ccc(C)c(NC(=O)C4=NN(c5ccccc5)C(=O)C4)c3)cc2C(F)(F)F)CC1	44	66*	-44	0
Cc1ccn2c(Nc3ccc4c(c3)OCO4)c(-c3ccccn3)nc2c1	-17	21*	17	-2
Cc1ccc(-c2[nH]c3ccccc3c2SCCNC(=O)c2cc3ccccc3oc2=O)cc1	22	-13	-22	0
O=C(NN=C1CCCCCC1)c1ccc(Cl)s1	2	-11	-2	0
O=C(COc1ccc(Cl)cc1)Nc1cc2c3c(c1)CC(=O)N3CCC2	63	-12	-63	1
CC1CCc2c(nc3ncnn3c2N2CCN(c3ccccc3F)CC2)C1 (stereo not drawn)	-11	4	11	0
Cc1ccc(NC(=O)c2ccc(Cl)c(S(=O)(=O)Nc3c(C)n(C)n(-c4ccccc4)c3=O)c2)cc1Cl	73*	-13	-73	-1
Cc1cc(N2CCCCC2)n2nc(C)c(-c3ccccc3)c2n1	52	-5	-52	1
O=[N+]([O-])c1cccc(/C=N/Nc2cc(Cl)nc(-c3ccccc3)n2)c1	74*	1	-74	3
CC1=CC(C)(C)N2C(=O)C3(NCCc4c3[nH]c3ccccc43)c3cc(C)cc1c32 (stereo not drawn)	88*	2	-88	1
COc1ccc(OC)c(CCNC(=O)c2cccc(NC3=NC4CS(=O)(=O)CC4S3)c2)c1 (stereo not drawn)	-15	-6	15	-3
SMILES	SR-BI DiI inh	dFosB activator	SR-BI DiI-HDL act	CDK5 p35 inh
C[C@H](CO)N1C[C@H](C)[C@@H](CN(C)Cc2ccccc2)Oc2ccc(NC(=O)Cn3cnnn3)cc2C1=O	-30	-10	30	-1
CC(=O)c1cccc(N(C(=O)Cn2nnc3ccccc32)C(C(=O)NCC2CCCO2)c2ccc(N3CCOCC3)cc2)c1 (stereo not drawn)	-29	-3	29	3
COc1ccc2c(=O)c3c(=O)n(Cc4ccco4)c(-c4ccccc4)nc3oc2c1	34	-16	-34	0
COc1ccc(NC(=O)C2CCN(S(=O)(=O)c3ccc4c(c3)NC(=O)CO4)CC2)cc1	-9	0	9	0
CCOc1ccc(Cl)cc1/C=N/NC(=O)c1ccccc1	57	-6	-57	0
COc1ccc2c(C)nc(Nc3nc(-c4ccccc4)cc(=O)[nH]3)nc2c1	78*	-21	-78	-7
Cc1ccc(C(=O)Nc2cccc(-c3ccc(N4CCOCC4)nn3)c2)cc1C	77*	-9	-77	0
COc1cccc(C2CC(c3ccc(Br)cc3)=NN2C(=O)c2ccncc2)c1OC (stereo not drawn)	40	-10	-40	0
COC(=O)[C@]1(CC(C)C)N[C@H](c2ccc(SC3CCCCC3)c(OC)c2)[C@@H]2C(=O)N(C)C(=O)[C@@H]21	75*	-19	-75	0
COC(=O)CNC(=O)CNC(=O)c1nn(-c2ccc(OC)c(OC)c2)c(=O)c2ccccc12	0	-9	0	0
COc1cc(Nc2nc3ccccc3nc2NS(=O)(=O)c2ccc([N+](=O)[O-])cc2)cc(OC)c1OC	58	-15	-58	-1
Cc1ccccc1NC(=O)COC(=O)CNC(=O)c1sc2ccccc2c1Cl	-11	-12	11	0
CCC(C)Sc1ccc(-c2nc3cc(C)ccn3c2NC2CCCCC2)cc1 (stereo not drawn)	81*	9	-81	0
Cc1nc(NC2=NCN(CCCN3CCOCC3)CN2)nc2c(C)cccc12	-21	32*	21	1
COc1ccc(NC(=O)C(=O)c2cn(CC(=O)N3CCCC3)c3ccccc23)cc1OC	80*	-7	-80	0
CCCc1cc(=O)oc2cc(C)cc(OCC(=O)Nc3ccc(S(N)(=O)=O)cc3)c12	8	4	-8	0
O=C(Nc1ccc2nn(-c3ccccc3)nc2c1)c1ccc2c(c1)OCCO2	28	1	-28	-1
COc1ccc(S(=O)(=O)N(C)C2CCN(C)CC2)cc1	-263	3	263*	0
COc1ccc(N(C)S(=O)(=O)c2ccc(Cl)c(C(=O)NNC(=O)c3ccccc3O)c2)cc1	79*	-5	-79	-2
Cc1cc(C)cc(N=c2c([N+](=O)[O-])nn(-c3ccc(Cl)cc3)n2O)c1	80*	-4	-80	1
O=C(N/N=C/c1cn(-c2ccccc2)nc1-c1ccc(F)cc1)c1ccc(Br)o1	87*	-9	-87	-1
CCC(C)n1ncn(-c2ccc(N3CCN(c4ccc(O)cc4)CC3)cc2)c1=O (stereo not drawn)	21	-6	-21	-2
CN(C)CCCNc1ccc(-c2cc(Nc3cccc(Cl)c3)ncn2)cn1	-12	39*	12	7
Cc1nc2ccc(C(=O)Nc3cccc([N+](=O)[O-])c3)cc2s1	74*	13	-74	-5
COCCCNC(=O)c1ccc(OC)c(OC2CCN(C(C)C)CC2)c1	2	1	-2	1
O=C(N/N=C/c1sc(N2CCOCC2)nc1-c1ccccc1)c1ccc(O)cc1	59	-20	-59	-1
Cc1c(C)n(Cc2ccccc2)c2ccc(C(=O)OCCCN(C)C)cc12	27	12	-27	0
Cc1[nH]c2ccccc2c1/C=N/Nc1nc(N2CCCCC2)nc(N2CCCCC2)n1	91*	-2	-91	0
COc1ccc(OC)c(Nc2c3ccccc3nc3ccccc23)c1	27	37*	-27	1

Screening results as filed in PubChem BioAssay.
